Source: paper PMC4131791 (Memórias do Instituto Oswaldo Cruz, 2014)
In brackets after ≈: the same amount, converted by molar mass.

Tested on: Trypanosoma cruzi (Tulahuen strain) expressing β-galactosidase, trypomastigote and amastigote forms
Type: cell-based
Settings: L929, read-out: IC50 of the positive control
Method in brief: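 L929 fibroblasts were seeded at 4,000/well in phenol red-free RPMI-1640 with 10% FBS and glutamine, then left overnight at 37 °C with 5% CO2. Cells were infected with β-galactosidase Tulahuen trypomastigotes at 40,000/well for 2 h, and free parasites were washed out. After 48 h, test compound (about 100-2 µM, triplicate, from DMSO stocks) was added. After seven days of culture, 100 µM CPRG with 0.1% Nonidet P-40 was added overnight at 37 °C and A570 read. Results were expressed as % growth inhibition, with IC50 by linear interpolation. Benznidazole served as positive control.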

IC50: 1 µg/mL (≈ 3.84 µM)
Compound: O=C(Cn1ccnc1[N+](=O)[O-])NCc1ccccc1 [Benznidazole, benznidazole]
